Reference: ChEMBL document CHEMBL2062368, “The cell adhesion and proliferation activities of a peptide derived from human tenascin-C are dependent on two Ile residues” (Bioorg Med Chem, 2012)
Active and inactive are the calls of the source. The rule behind the calls is not given here.

Assays:
Type in all cases: cell-based
Details in all cases: NIH3T3
[1] = molecular target: T1, Syndecan-4 (Mus musculus) (UniProt O35988); assay: Binding affinity to syndecan 4 in mouse NIH/3T3 cells assessed as stimulation of beta 1 integrin-mediated cell spreading at 50 ug/ml […] by microscopic analysis
T1 sequence (whole entry): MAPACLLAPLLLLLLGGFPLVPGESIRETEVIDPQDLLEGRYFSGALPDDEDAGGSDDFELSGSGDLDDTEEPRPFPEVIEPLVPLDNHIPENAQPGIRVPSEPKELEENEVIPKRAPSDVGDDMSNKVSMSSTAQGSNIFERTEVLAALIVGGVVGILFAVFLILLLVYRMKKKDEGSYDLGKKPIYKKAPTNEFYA
Outline: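 Fibronectin-coated, BSA-blocked wells; NIH-3T3 cells incubated with peptide (50 µg/ml) or PBS control for 1 h at 37 °C, then washed. Spread cells counted under a microscope in 4 independent fields; mean ± S.E. of triplicates.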

[2] = molecular target: T1, Syndecan-4 (Mus musculus); assay: Binding affinity to syndecan 4 in mouse NIH/3T3 cells assessed as stimulation of beta 1 integrin-mediated cell adhesion at 50 ug/ml […] by microscopic analysis
Outline: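 Wells coated with fibronectin at 37 °C, blocked with BSA. NIH-3T3 cell suspension plus peptide (50 µg/ml) or PBS control incubated 1 h at 37 °C. Non-adhered cells washed off; attached cells counted by microscope in 4 independent fields. Mean ± S.E. of triplicate measurements.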

[3] = molecular target: T1, Syndecan-4 (Mus musculus); assay: Binding affinity to syndecan 4 in mouse NIH/3T3 cells assessed as increase in cell proliferation at 25 to 50 ug/ml after 2 days by MTT assay relative to TNIIIA2 peptide
Outline: (§1)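 NIH-3T3 cells with peptide at 25 and 50 µg/ml on fibronectin-coated, BSA-blocked wells, 2 days at 37 °C. MTT (0.5 mg/ml in phenol-red-free RPMI-1640) added for a further 3 h. Dye solubilized in acidic isopropanol (0.04 M HCl), absorbance read at 570 nm minus 650 nm background.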

[4] = molecular target: T1, Syndecan-4 (Mus musculus); assay: Binding affinity to syndecan 4 in mouse NIH/3T3 cells assessed as induction of cell proliferation at 25 to 50 ug/ml after 2 days by MTT assay; outline: as §1

Substance	Activity [1]	Activity [2]	fold change (FC) [3]	Activity [4]
H-ASTDLPGLKAATHYTITIRGVKC-OH	inactive	inactive	2	–
H-RSTDLPGLAAATHYTITIRGVKC-OH	inactive	inactive	2	–
H-RSTDLPGLKAATHATITIRGVKC-OH	inactive	Active	–	–
H-RSTDLPGLKAATHYAITIRGVKC-OH	–	Active	–	–
H-RSTDLPGLKAATHYTATIRGVKC-OH	inactive	Active	–	inactive
H-RSTDLPGLKAATHYTIAIRGVKC-OH	–	Active	–	–
H-RSTDLPGLKAATHYTITARGVKC-OH	inactive	Active	–	inactive
H-RSTDLPGLKAATHYTITIAGVKC-OH	inactive	inactive	–	Active
H-RSTDLPGLKAATHYTITIRGVKC-OH	Active	Active	–	Active
